These results are taken from ChEMBL document CHEMBL1155047, “Isolation, structure, and antibacterial activity of phaeosphenone from a Phaeosphaeria sp. discovered by antisense strategy” (J Nat Prod, 2008).

As a reminder, the MIC80 is an inhibitory concentration at the 80% level, which refers to growth in some studies and to a panel of isolates in others. Read a high MIC80 as weaker potency. Usually IC50 stands for the point on the concentration scale where inhibition reaches its midpoint.

For one test, the system named is Enterococcus faecalis. As to the kind of experiment: Antimicrobial activity against vancomycin-sensitive and macrolide-resistant Enterococcus faecalis CL8516. Format: functional. The gist of the method:
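Broth microdilution MIC under NCCLS guidelines in cation-adjusted Mueller Hinton broth unless stated otherwise; inoculum 10^5 CFU/mL; 2-fold serial compound dilutions in growth medium; 37 °C for 20 h. MIC read as lowest concentration preventing visible growth; a value for 80% growth inhibition also reported.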

Test [1] deals with Streptococcus pneumoniae. As to the kind of experiment: Antimicrobial activity against penicillin, quinoline and macrolide-sensitive Streptococcus pneumoniae CL2883 in isosensitet medium. Format: functional. An outline of the steps: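 Pneumococcal broth MIC run in Isosensitest medium with 2-fold serial compound dilutions, 37 °C for 20 h. The reading is the lowest concentration with no visible growth.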

In test [2] the test system is Streptococcus pneumoniae. The experiment in a line: Antimicrobial activity against penicillin, quinoline and macrolide-sensitive Streptococcus pneumoniae CL2883 in CAMHB and 2.5 % lysed horse serum medium. Type of test: functional. To be noted: in the assay text read “lysed horse blood” for “lysed horse serum”. The gist of the method: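 Broth MIC with 2-fold serial dilution in cation-adjusted Mueller Hinton broth plus 2.5% lysed horse blood, incubated 20 h at 37 °C, NCCLS guidelines. Endpoint is no visible growth.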

Test [3] relates to Staphylococcus aureus. The experiment in a line: Antimicrobial activity against methicillin-sensitive Staphylococcus aureus MB2865 in presence of human serum. Type of test: functional.
In test [4] the test system is Staphylococcus aureus. The experiment in a line: Antimicrobial activity against methicillin-sensitive Staphylococcus aureus MB2865. Format: functional. The gist of the method: (§1)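 Broth microdilution under NCCLS guidelines, with 2-fold serial compound dilutions. Cells are incubated at 37 °C for 20 h. MIC is the lowest concentration that prevents visible growth. The concentration giving 80% growth inhibition is also reported.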

Test [5] concerns Staphylococcus aureus. As to the kind of experiment: Antimicrobial activity against methicillin-sensitive Staphylococcus aureus ATCC 29213. Format: functional. An outline of the steps:
as §1

In a further test the test system is Bacillus subtilis. As to the kind of experiment: Antimicrobial activity against wild type Bacillus subtilis MB964. Format: functional. An outline of the steps:
as §1

The subject of a further test is Haemophilus influenzae. As to the kind of experiment: Antimicrobial activity against ampicillin, quinoline and macrolide-sensitive Haemophilus influenzae MB4572. Type of test: functional. The gist of the method: as §1
The next test relates to Escherichia coli. The experiment in a line: Antimicrobial activity against wild type Escherichia coli MB2884. Format: functional. The gist of the method: as §1
In the next test the test system is Candida albicans. As to the kind of experiment: Antimicrobial activity against wild type Candida albicans MY1055. Type of test: functional. The gist of the method: as §1
In test [6] the test system is Staphylococcus aureus. The experiment in a line: Antimicrobial activity against Staphylococcus aureus RN450 carrying plasmid S1-782B bearing antisense […] RNA assessed as zone size at 500 ug/ml by two-plate differential sensitivity assay. Format: functional. The conditions noted are these: read-out: IZ. The gist of the method:
(§2)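 The S. aureus RN450 strains carry plasmid S1-782B, either with rpsD antisense RNA or with empty vector (control). Overnight cultures are grown in Miller's LB with 34 µg/mL chloramphenicol at 37 °C, 220 rpm, for 18–20 h. They are seeded 1:1000 of OD 3.0 into LB agar with 0.2% glucose and 15 µg/mL chloramphenicol; 12 mM xylose is added for the antisense strain only. Samples go into wells at 2-fold dilutions from 500 to 31.25 µg/mL. Zones are read after 18 h at 37 °C.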

The subject of test [7] is Staphylococcus aureus. The experiment in a line: Antimicrobial activity against Staphylococcus aureus RN450 assessed as zone size at 500 ug/ml by two-plate differential sensitivity assay. To be noted: read-out: IZ. Type of test: functional. The gist of the method:
as §2

Test [8] has as its system Staphylococcus aureus. The experiment in a line: Antimicrobial activity against Staphylococcus aureus RN450 carrying plasmid S1-782B bearing antisense […] RNA assessed as zone size at 31.25 ug/ml by two-plate differential sensitivity assay. Type of test: functional. To be noted: read-out: IZ. An outline of the steps:
as §2

In test [9] the test system is Staphylococcus aureus. As to the kind of experiment: Antimicrobial activity against Staphylococcus aureus RN450 assessed as zone size at 31.25 ug/ml by two-plate differential sensitivity assay. Format: functional, organism-based. The gist of the method: as §2
In test [10] the test system is Staphylococcus aureus. The experiment in a line: Inhibition of Staphylococcus aureus RNA synthesis. Format: functional, organism-based. An outline of the steps:
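Mid-log S. aureus (A600 0.5–0.6) is exposed to increasing compound concentrations for 20 min at 37 °C with 1 µCi/mL 5,6-[3H]uracil. The reaction is stopped with 10% trichloroacetic acid, and cells are collected on glass-fibre filters. Incorporated label is counted by scintillation.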

Values after ≈ are worked out from the molar mass of the structure shown. Active and inactive are the calls of the source. The calls are words filed in the database; no cut-off is given here.

As for `Cc1cc(O)c2c(c1)C(=O)c1c(cc(C)c([C@H]3C[C@@H](O)C4=C(C(=O)C5=C(C4=O)[C@@H](O)CC[C@@H]5O)[C@H]3O)c1O)C2=O` [PHAEOSPHENONE], the MIC against Enterococcus faecalis is 64 µg/mL (≈ 117 µM); in the test with Streptococcus pneumoniae [1], 8 µg/mL (≈ 14.6 µM); against Streptococcus pneumoniae [2], 64 µg/mL (≈ 117 µM); in the test on Staphylococcus aureus [3] it was more than 64 µg/mL; against Staphylococcus aureus [4] it was 64 µg/mL (≈ 117 µM); in the test with Staphylococcus aureus [5], 32 µg/mL (≈ 58.6 µM). Besides, the MIC was 16 µg/mL (≈ 29.3 µM) with Bacillus subtilis, more than 64 µg/mL against Haemophilus influenzae, more than 64 µg/mL in the test with Escherichia coli and 8 µg/mL (≈ 14.6 µM) against Candida albicans. Further, the MIC80 against Staphylococcus aureus [4] was found to be 32 µg/mL (≈ 58.6 µM); against Staphylococcus aureus [5], 16 µg/mL (≈ 29.3 µM). The zone of inhibition at 500 µg/mL was found to be 16 mm in the test on Staphylococcus aureus [6] and 11.8 mm in the test on Staphylococcus aureus [7]. Further, the zone of inhibition at 31.25 µg/mL in the test on Staphylococcus aureus [8] turned out to be 7 mm. Moreover, the outcome in the test on Staphylococcus aureus [9] was inactive.

In the test with Staphylococcus aureus [10], `Cc1cc(O)c2c(c1)C(=O)C1=C(C2=O)[C@@H](O)[C@@H](O)[C@@H](O)C1` [PLEOSPORONE] registered an IC50 of 6 µg/mL (≈ 20.7 µM).
